Test results from ChEMBL document CHEMBL1141617, “Synthesis and evaluation of antitumoral activity of ester and amide derivatives of 2-arylamino-6-trifluoromethyl-3-pyridinecarboxylic acids” (2008).

Legend:
Format in all cases: functional
LOX IMVI = assay: Growth inhibition of human LOXIMVI cells; details: for TGI: read-out: Log TGI (converted)
Outline: (§1)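 NCI 60 human tumour cell line panel grown in RPMI1640 with 5% fetal calf serum and 2 mM L-glutamine. Cells seeded at a density set by each line's growth characteristics and preincubated 24 h. Compounds added in DMSO at 10^-4 to 10^-8 M (five 10-fold dilutions) and left 48 h continuously. Growth read by sulforhodamine B protein stain. GI50 is the molar concentration giving 50% net growth inhibition.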

SK-MEL-5 = assay: Growth inhibition of human SK-MEL5 cells; details: for TGI: read-out: Log TGI (converted); outline: as §1
HOP-92 = assay: Growth inhibition of human HOP92 cells; details: for TGI: read-out: Log TGI (converted); outline: as §1
CCRF-CEM = assay: Growth inhibition of human CCRF-CEM cells; outline: as §1
K562 = assay: Growth inhibition of human K562 cells; outline: as §1
MOLT-4 = assay: Growth inhibition of human MOLT4 cells; outline: as §1
HL-60 = assay: Growth inhibition of human HL60 cells; details: for TGI: read-out: Log TGI (converted); outline: as §1
SR = assay: Growth inhibition of human SR cells; details: for TGI: read-out: Log TGI (converted); outline: as §1
EKVX = assay: Growth inhibition of human EKVX cells; outline: as §1
SK-OV-3 = assay: Growth inhibition of human SKOV3 cells; outline: as §1
A498 = assay: Growth inhibition of human A498 cells; outline: as §1
ACHN = assay: Growth inhibition of human ACHN cells; outline: as §1
MDA-MB-231 = assay: Growth inhibition of human MDA-MB-231 cells; details: for TGI: read-out: Log TGI (converted); outline: as §1
RPMI-8226 = assay: Growth inhibition of human RPMI8226 cells; outline: as §1
NCI-H522 = assay: Growth inhibition of human NCI-H522 cells; outline: as §1
HCC 2998 = assay: Growth inhibition of human HCC2998 cells; details: for TGI: read-out: Log TGI (converted); outline: as §1
HCT-116 = assay: Growth inhibition of human HCT116 cells; outline: as §1
IGROV-1 = assay: Growth inhibition of human IGROV1 cells; outline: as §1
PC-3 = assay: Growth inhibition of human PC3 cells; outline: as §1
T47D = assay: Growth inhibition of human T47D cells; outline: as §1
CAKI-1 = assay: Growth inhibition of human CAKI1 cells; outline: as §1
[1] = Growth inhibition of human H23 cells; details: NCI-H23; outline: as §1
SNB-75 = assay: Growth inhibition of human SNB75 cells; outline: as §1
UACC-62 = assay: Growth inhibition of human UACC62 cells; outline: as §1
OVCAR-4 = assay: Growth inhibition of human OVCAR4 cells; outline: as §1
OVCAR-3 = assay: Growth inhibition of human OVCAR-3 cells; outline: as §1
KM12 = assay: Growth inhibition of human KM12 cells; outline: as §1
UO-31 = assay: Growth inhibition of human UO31 cells; outline: as §1
COLO 205 = assay: Growth inhibition of human COLO205 cells; outline: as §1
HCT-15 = assay: Growth inhibition of human HCT15 cells; outline: as §1
U-251 = assay: Growth inhibition of human U251 cells; outline: as §1
Malme-3M = assay: Growth inhibition of human MALME3M cells; outline: as §1
MCF7 = assay: Growth inhibition of human MCF7 cells; outline: as §1

Which GI50 (LOX IMVI) does the source give for `COc1cc(NC(=O)c2ccc(C(F)(F)F)nc2Nc2cc(Cl)ccc2C)cc(OC)c1OC` here?
Its GI50 is 0.724 µM.

What about the TGI (LOX IMVI) of the same compound?
Its TGI is 2.4 µM.

What about the GI50 (SK-MEL-5) of the same compound?
Its GI50 is 1.17 µM.

What about the TGI (SK-MEL-5) of the same compound?
The TGI was 10 µM.

And the GI50 (HOP-92)?
The GI50 was less than 0.01 µM.

And the TGI (HOP-92)?
Its TGI is 1.66 µM.

And the GI50 (CCRF-CEM)?
The GI50 was less than 0.01 µM.

And the GI50 (K562)?
The GI50 was 0.676 µM.

And the GI50 (MOLT-4)?
Its GI50 is less than 0.01 µM.

And the TGI (MOLT-4; read-out: Log TGI (converted))?
The TGI was 0.0417 µM.

What about the GI50 (HL-60) of the same compound?
Its GI50 is 0.0229 µM.

And the LC50 (HL-60)?
Its LC50 is 7.24 µM.

And the TGI (HL-60)?
The TGI was 1.62 µM.

And the GI50 (SR)?
The GI50 was 0.0186 µM.

What about the TGI (SR) of the same compound?
Its TGI is 0.302 µM.

And the GI50 (EKVX)?
The GI50 was 2.75 µM.

And the GI50 (SK-OV-3)?
Its GI50 is 2.04 µM.

And the GI50 (A498)?
The GI50 was 2.34 µM.

What about the GI50 (ACHN) of the same compound?
The GI50 was 1.78 µM.

What about the GI50 (MDA-MB-231) of the same compound?
Its GI50 is 1.66 µM.

And the TGI (MDA-MB-231)?
Its TGI is 8.91 µM.

And the GI50 (RPMI-8226)?
Its GI50 is 0.457 µM.

What about the GI50 (NCI-H522) of the same compound?
Its GI50 is 2.29 µM.

What about the TGI (NCI-H522; read-out: Log TGI (converted)) of the same compound?
Its TGI is 7.41 µM.

What about the GI50 (HCC 2998) of the same compound?
The GI50 was less than 0.01 µM.

And the TGI (HCC 2998)?
The TGI was 5.37 µM.

What about the GI50 (HCT-116) of the same compound?
Its GI50 is 2.51 µM.

And the GI50 (IGROV-1)?
Its GI50 is 0.407 µM.

And the GI50 (PC-3)?
Its GI50 is 1.2 µM.

And the TGI (PC-3; read-out: Log TGI (converted))?
Its TGI is 5.37 µM.

What about the GI50 (T47D) of the same compound?
Its GI50 is 2.14 µM.

And the TGI (T47D; read-out: Log TGI (converted))?
Its TGI is 9.55 µM.

What about the GI50 (CAKI-1) of the same compound?
The GI50 was 2.4 µM.

What about the GI50 [1] of the same compound?
The GI50 was 2.19 µM.

And the GI50 (SNB-75)?
Its GI50 is 1.07 µM.

What about the GI50 (UACC-62) of the same compound?
Its GI50 is 0.955 µM.

What about the GI50 (OVCAR-4) of the same compound?
The GI50 was 1.74 µM.

Which results are given for `COc1cc(NC(=O)c2ccc(C(F)(F)F)nc2Nc2ccc(Cl)cc2C)cc(OC)c1OC`?
GI50 (OVCAR-3): 2.4 µM; GI50 (CCRF-CEM): 1.58 µM; GI50 (HL-60): 1.74 µM; GI50 (KM12): 1.55 µM; GI50 (NCI-H522): 1.62 µM; GI50 (HCC 2998): 1.91 µM; TGI (HCC 2998): 5.62 µM; GI50 (IGROV-1): 0.955 µM; GI50 (PC-3): 1.86 µM; GI50 (T47D): 2.45 µM; GI50 [1]: 2.19 µM

Which GI50 (IGROV-1) does the source give for `Cc1cc(Cl)ccc1Nc1nc(C(F)(F)F)ccc1C(=O)N1CCN(c2cccc(Cl)c2)CC1` here?
Its GI50 is 1.78 µM.

And the GI50 (SNB-75)?
Its GI50 is 1.12 µM.

With `Cc1ccc(Cl)cc1Nc1nc(C(F)(F)F)ccc1C(=O)N1CCN(c2cccc(Cl)c2)CC1` as the compound, how does the GI50 (SR) read?
Its GI50 is 2.75 µM.

For `COc1ccc(N2CCN(C(=O)c3ccc(C(F)(F)F)nc3Nc3cc(Cl)ccc3C)CC2)cc1`, which GI50 (SK-MEL-5) is on record?
Its GI50 is 0.955 µM.

And the GI50 (HOP-92)?
The GI50 was 1.48 µM.

What about the TGI (HOP-92) of the same compound?
The TGI was 7.94 µM.

And the GI50 (IGROV-1)?
Its GI50 is 0.0513 µM.

And the GI50 (CAKI-1)?
The GI50 was 1.38 µM.

And the GI50 (UO-31)?
The GI50 was 1.7 µM.

Which GI50 (LOX IMVI) does the source give for `Cc1cc(Cl)ccc1Nc1nc(C(F)(F)F)ccc1C(=O)Nc1cccc(C(F)(F)F)c1` here?
The GI50 was 2.82 µM.

And the TGI (LOX IMVI)?
Its TGI is 8.51 µM.

And the GI50 (SK-MEL-5)?
Its GI50 is 2.82 µM.

What about the TGI (SK-MEL-5) of the same compound?
The TGI was 9.33 µM.

What about the GI50 (HOP-92) of the same compound?
The GI50 was 2.19 µM.

What about the TGI (HOP-92) of the same compound?
Its TGI is 8.13 µM.

What about the GI50 (HL-60) of the same compound?
Its GI50 is 2.04 µM.

What about the TGI (HL-60) of the same compound?
Its TGI is 4.68 µM.

And the GI50 (SR)?
The GI50 was 2.57 µM.

And the TGI (SR)?
Its TGI is 8.32 µM.

And the GI50 (EKVX)?
The GI50 was 1.86 µM.

And the GI50 (COLO 205)?
The GI50 was 2.51 µM.

And the TGI (COLO 205; read-out: Log TGI (converted))?
Its TGI is 6.17 µM.

And the GI50 (HCT-15)?
Its GI50 is 2.57 µM.

And the TGI (HCT-15; read-out: Log TGI (converted))?
Its TGI is 7.41 µM.

What about the GI50 (KM12) of the same compound?
The GI50 was 2.09 µM.

What about the GI50 (U-251) of the same compound?
The GI50 was 3.02 µM.

And the TGI (U-251; read-out: Log TGI (converted))?
The TGI was 9.77 µM.

And the GI50 (Malme-3M)?
The GI50 was 2 µM.

What about the TGI (Malme-3M; read-out: Log TGI (converted)) of the same compound?
The TGI was 9.12 µM.

And the GI50 (SK-OV-3)?
Its GI50 is 2.45 µM.

And the GI50 (A498)?
The GI50 was 2.82 µM.

And the TGI (A498; read-out: Log TGI (converted))?
The TGI was 7.41 µM.

And the GI50 (ACHN)?
The GI50 was 2.75 µM.

And the TGI (ACHN; read-out: Log TGI (converted))?
Its TGI is 8.91 µM.

What about the GI50 (MDA-MB-231) of the same compound?
The GI50 was 2.04 µM.

And the TGI (MDA-MB-231)?
The TGI was 8.13 µM.

And the GI50 (MCF7)?
The GI50 was 2.29 µM.

And the TGI (MCF7; read-out: Log TGI (converted))?
Its TGI is 7.76 µM.

For `Cc1ccc(Cl)cc1Nc1nc(C(F)(F)F)ccc1C(=O)N1CCN(c2ccc(F)cc2)CC1`, which GI50 (IGROV-1) is on record?
Its GI50 is 0.132 µM.

What about the GI50 (CAKI-1) of the same compound?
The GI50 was 1.51 µM.

And the GI50 (SNB-75)?
Its GI50 is less than 0.01 µM.
